Tn7 DDE FP: DD(E)-Tn7 binding inhibition, primary FP screen; P02675; FP displacement of FITC-Tn7 peptide from fibrin DD(E); 0% = median of compound wells per plate; inhibition, % at 8.3 µM; 0.13% of 370,000 active; AID 720508;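 active = inhibition above the mean of compounds falling within the control limits plus 3 SD of them, cut at about 14% in these data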;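 also: 0% = plate median of compound wells and 100% = 10 µM Aha-Tn7 peptide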
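Assay system: human fibrin DD(E). Input: DD(E) 2 µM final. Medium: Tris buffer with calcium and detergent, pH 7.8. Compound dosing: single point at 8.3 µM. Timing: 10 min plus 3 h, room temperature. Technique: fluorescence polarization of the labelled Tn7 tracer. Read-out: percent inhibition. Replicates: singlicate testing.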
MT1-MMP act inh: inhibitors of human MT1-MMP activation | GFP/RFP ratio change, % at 20 µM | 0.061% of 360,000 active | P50281 | AID 651647 | HT1080 RFP-PRO-GFP cells, GFP/RFP ratio fluorescence, overnight; percent of plate control window, DMSO zero;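 active = GFP/RFP ratio change of at least 30% with cell ATP level not reduced by more than half and red fluorescence within 50% of control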
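system = RFP-PRO-GFP reporter HT1080 cells | dosing = 20 µM single dose, 1% DMSO | timing = overnight cell settling, then overnight compound exposure, 37 °C, 5% CO2 | read-out basis = GFP/RFP fluorescence ratio | controls = DMSO and RFP-L50D-GFP cell wells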
DDE Tn6 FP inh: disrupts Tn6 cyclic peptide binding to fibrin D-Dimer-E complex; P02675; Fibrin DD(E) TRITC-Tn6 fluorescence polarization displacement; inhibition, % at 8.3 µM; 0.21% of 370,000 active;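 active = inhibition above a per-campaign cutoff: mean of compounds within control limits plus 3 SD, cut at about 15% in these data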;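 also: 0% = median of all compound wells on the plate and 100% = blocking peptide control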
ADAM10 inh: inhibits human ADAM10. O14672. recombinant ADAM10, EDANS/DABCYL FRET peptide cleavage, 3 h. inhibition, % at 7 µM. 0.62% of 370,000 active. AID 720582;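 active = inhibition above a per-campaign cutoff equal to the mean of compounds falling between control-based bounds plus 3 SD, cut at about 20% in these data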;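 also: 0% = DMSO wells while the 100% control is not disclosed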
Target sequence (O14672 214-748 limits assumed): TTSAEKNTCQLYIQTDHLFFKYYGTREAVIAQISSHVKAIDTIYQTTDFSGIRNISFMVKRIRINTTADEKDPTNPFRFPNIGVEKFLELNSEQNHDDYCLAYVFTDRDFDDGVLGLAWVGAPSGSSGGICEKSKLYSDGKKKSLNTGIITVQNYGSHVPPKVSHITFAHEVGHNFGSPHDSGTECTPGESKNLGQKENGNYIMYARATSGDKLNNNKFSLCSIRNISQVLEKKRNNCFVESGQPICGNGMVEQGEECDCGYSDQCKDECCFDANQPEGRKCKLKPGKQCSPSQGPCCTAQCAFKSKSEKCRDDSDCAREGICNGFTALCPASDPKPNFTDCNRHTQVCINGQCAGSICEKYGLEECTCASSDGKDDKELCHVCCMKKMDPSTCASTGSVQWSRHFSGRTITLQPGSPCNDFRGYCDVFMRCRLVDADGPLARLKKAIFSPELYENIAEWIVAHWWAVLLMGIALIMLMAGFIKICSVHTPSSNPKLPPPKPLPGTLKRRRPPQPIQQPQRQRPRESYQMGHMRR
ADAM17 inh: inhibits human ADAM17. P78536. recombinant ADAM17, EDANS/DABCYL FRET peptide cleavage. inhibition, % at 6.95 µM. 0.83% of 370,000 active;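 active = inhibition above the mean of compounds lying between control limits plus 3 SD, set per campaign, cut at about 8.5% in these data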;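 also: 0% = DMSO-only wells as the low control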
ADAM10 confirm: human ADAM10 inhibition, confirmation; shares compounds with ADAM10 inh; inhibition, % at 6.95 µM; ADAM10 QFRET peptide cleavage, EDANS fluorescence; 1% of 2,100 active;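 active = inhibition above about 20% chosen separately for each screening run, limit read from the data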;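 also: 0% = DMSO wells and 100% = marimastat wells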
ADAM17 counter: ADAM17 inhibition, counter-screen for ADAM10 exosite hits. shares compounds with ADAM10 inh. ADAM17 QFRET peptide cleavage, EDANS fluorescence. 0.5% of 2,100 active. AID 743214. inhibition, % at 6.95 µM;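 active = mean triplicate inhibition above the solvent-only control wells' mean plus 3 SD, cut at about 12% in these data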;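 also: 0% = DMSO wells and 100% = marimastat wells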
* = called active by the depositor; . = no result given. An excerpt weighted towards active compounds, which were near 1.6% of everything screened.

SMILES	Tn7 DDE FP	MT1-MMP act inh	DDE Tn6 FP inh	ADAM10 inh	ADAM17 inh	ADAM10 confirm	ADAM17 counter
O=C(NCc1ccccc1)[C@H]1CCCN1	5	.	-4	-3	-3	.	.
COc1ccc(C2C(C(=O)Nc3cccnc3)=C(C)Nc3nc(-c4cccs4)nn32)cc1OC (configuration not stated)	-2	0	2	77*	-1	0	0
O=C(Nc1ccccc1C(F)(F)F)c1ccc(F)c(S(=O)(=O)N2CCOCC2)c1	-1	0	3	22*	4	3	0
CC1CCCC(C)N1C(=C(Cl)Cl)C(=C1SCCS1)[N+](=O)[O-] (configuration not stated)	-4	-3	-1	21*	8	1	1
CC(O)(c1cccc(F)c1)c1nc(/C=C/c2ccccc2)cs1 (configuration not stated)	3	11	1	22*	6	10	3
COc1ccc(S(=O)(=O)NC(C)C(=O)Nc2cccc(C(C)=O)c2)cc1 (configuration not stated)	1	0	-5	31*	6	0	1
C=CCn1c(SCC(=O)c2ccc(-c3ccccc3)cc2)nnc1-c1ccc(OC)cc1	7	.	0	0	4	.	.
NC(=O)[C@@H]1CC2(CC(c3cccc(NC(=O)COc4ccc(Cl)cc4)c3)=NO2)CN1C(=O)c1ccccc1 (some centres not stated)	5	6	0	-6	3	.	.
O=C(Nc1ccc(C(O)(C(F)(F)F)C(F)(F)F)cc1)c1ccc(Cl)cc1	0	.	-2	23*	6	2	1
C[C@H](CO)N1C[C@H](C)[C@H](CN(C)C(=O)C2CCCCC2)OCc2cnnn2CCCC1=O	-2	.	-4	1	-2	.	.
CC(O)(c1cccc(F)c1)c1nc(-c2cc3ccccc3o2)cs1 (configuration not stated)	0	-4	-8	22*	6	6	2
Cc1ccc(-c2cc(C(=O)NN=Cc3cc(Br)ccc3O)[nH]n2)cc1C	1	.	-5	-9	-4	.	.
Cc1ccc(-c2nnc3n2N=C(c2ccc(-c4ccccc4)cc2)CS3)cc1	-4	.	3	3	5	.	.
CCn1c(SCC(=O)Nc2nc(-c3ccc(C)cc3)cs2)nnc1-c1ccccc1	-6	-2	-4	0	1	.	.
Cc1ccc(CNCc2ccco2)cc1	7	0	8	-7	-6	.	.
CC1=CC(O)(c2ccccn2)P(=O)(c2ccccc2)C=C1C (configuration not stated)	5	.	-1	-11	-10	.	.
O=S(=O)(Nc1cc(C(F)(F)F)ccc1N1CCOCC1)c1ccc2ccccc2c1	8	-16	-2	24*	8	6	3
C[C@@H](c1ccccc1)N1C[C@H](COCc2ccccc2)Oc2cc(N3CC[C@H](O)C3)ccc2S1(=O)=O	-2	0	-7	21*	7	7	2
CC(=O)OCC(=O)Nc1ccc(N=Nc2ccccc2)cc1	-3	10	-2	11	5	.	.
N#CCC[C@H]1CC[C@]2(CCCN(C(=O)c3ccc4ccccc4n3)C2)O1	1	.	2	-1	0	.	.
S=c1nc2ccccc2c2nc(-c3ccccc3)[nH]n12	5	16	-4	21*	2	-3	-1
CCCCN(C)C(=O)CNc1nnnn1-c1ccccc1	2	.	5	1	-1	.	.
O=c1oc(Nc2cccc(F)c2)nc2ccccc12	-3	4	-5	-23	-11	.	.
COC(=O)c1ccc(C2/C(=C(/O)c3ccc(OC)cc3)C(=O)C(=O)N2CC2CCCO2)cc1 (configuration not stated)	0	-2	-3	-4	-4	.	.
COc1ccc(Cl)cc1NC(=O)C(C)OC(=O)c1ccc(NS(=O)(=O)c2ccc3[nH]c(=O)[nH]c3c2)cc1 (configuration not stated)	0	3	-14	22*	7	5	1
SMILES	Tn7 DDE FP	MT1-MMP act inh	DDE Tn6 FP inh	ADAM10 inh	ADAM17 inh	ADAM10 confirm	ADAM17 counter
Cc1cccc(NC(=S)NNC(=O)c2cccc([N+](=O)[O-])c2)c1	-13	0	5	21*	3	-2	0
O=C(NC(=S)Nc1ccccc1N1CCCC1)c1ccc(-c2cccc([N+](=O)[O-])c2)o1	0	-4	-4	20*	3	2	1
CC(O)(c1ccccc1)c1nc(-c2csc3ccccc23)cs1 (configuration not stated)	1	1	-2	21*	7	5	2
O=S(=O)(Nc1cc(C(F)(F)F)ccc1N1CCOCC1)c1ccccc1	3	-4	-5	-5	-4	.	.
C/C(=N\NC(=S)NCc1ccccc1)c1cccc(Br)c1	2	-1	2	21*	4	8	4
COc1cccc(-c2csc(NC(=O)Nc3ccccc3)n2)c1	1	-6	-40	25*	5	7	2
CCc1ccc(N=Nc2ccc(O)c3[nH]cnc23)cc1	1	-104	-2	24*	7	2	1
COc1ccc(CNC(=O)C(c2ccc(C)cc2)N(Cc2cccs2)C(=O)c2ccc3c(c2)OCCO3)cc1 (configuration not stated)	1	-42	-3	26*	5	6	1
CCOC(=O)c1ccc(NC(=O)c2ccc(NS(C)(=O)=O)cc2)cc1	4	9	-1	21*	3	0	0
OC(c1ccc(F)cc1)c1nc(-c2ccc(F)c(Cl)c2)cs1 (configuration not stated)	-6	4	-1	20*	8	7	2
Nc1ccn(C2OC(CO)C(O)C2O)c(=O)n1 (configuration not stated)	-1	-14	2	-5	4	.	.
Cn1c(=O)c2cc(S(=O)(=O)N3CCN(CCO)CC3)ccc2n(C)c1=O	-3	.	-5	-2	0	.	.
O=C(Nc1cccc(Cl)c1)OC1CCC12CCC(c1ccccc1)CC2 (configuration not stated)	7	.	-4	11	4	.	.
CCOC(=O)c1[nH]c(C)c(C(=O)NCc2ccc(OC)cc2)c1C	2	1	2	68*	-2	0	0
COc1ccc(C2C(C#N)=C(C)NC(C)=C2C#N)c(OC)c1	-4	-1	2	-18	-6	.	.
